{"source": "paper PMC9358627", "about": "(Journal of clinical pharmacology, 2021)", "key": {"[1]": {"conditions": "human, in vivo, oral", "summary_of_the_method": "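Patients at steady state, same oral calcineurin inhibitor dose for ≥7 days. 0-h blood drawn before the ~7 AM dose to give trough. Samples iced, centrifuged, harvested within 60 min, stored −70°C until assay.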"}, "[2]": {"assay_type": "in vivo, human", "conditions": "for AUC: Mycophenolic acid AUC6-12hr", "summary_of_the_method": "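Steady state with the same oral dose for ≥7 days, calcineurin inhibitor co-therapy. Pre-dose sample, then dosing ~7 AM, meals at 4 h, serial sampling over 12 h. Plasma iced, centrifuged, stored −70°C. LC/MS of test compound and its glucuronide, LLOQ 0.072 µg/mL. Non-compartmental AUC0-12h by linear trapezoidal rule. […] AUC6-12h/AUC0-12h gauges enterohepatic circulation.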"}, "[3]": {"assay_type": "in vivo", "conditions": "human, plasma, oral, C12hr, phenotypic mean (±95% CI)", "summary_of_the_method": "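Stable kidney transplant recipients had held fixed doses for ≥7 days. Around 7 AM, after a 0-h draw, they took the oral test compound with a calcineurin inhibitor. Plasma was sampled serially over 12 h, iced, spun and stored at −70°C. LC/MS with internal standards (LLOQ 0.072 µg/mL) gave the 12-h trough. Three ABCC2 SNPs were TaqMan-genotyped in duplicate. THESIAS maximum-likelihood analysis estimated haplotype phenotypic means with 95% CI.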"}, "[4]": {"assay": "Mycophenolic acid pharmacokinetic parameters by individual ABCC2 SNP genotype", "assay_type": "in vivo", "conditions": "human, plasma, oral, mean; for AUC(0-t): Mycophenolic acid AUC0-12hr; for clearance: Mycophenolic acid Clearance", "summary_of_the_method": "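Stable transplant recipients were studied at steady state. Oral test compound was given with a calcineurin inhibitor, with meals 4 h post-dose. Serial 12-h plasma was analysed by LC/MS (standard curve 0.145–15.5 µg/mL). AUC0-12h came from the linear trapezoidal rule, non-compartmental. […] ABCC2 −24C>T, 1249G>A and 3972C>T were genotyped by TaqMan allelic discrimination, 10 ng DNA, in duplicate.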"}, "[5]": {"conditions": "following oral drug administration; attributed to enterohepatic circulation; ref [8],[12]; cited from earlier work"}, "[6]": {"conditions": "ABCC2 1249 G>A (rs2273697) All, N=147"}, "[7]": {"conditions": "ABCC2 3972 C>T (rs 3740066) All, N=146"}, "[8]": {"conditions": "ABCC2 −24C>T (rs717620) All, N=147"}}, "note": "Like-named read-outs stand apart in the source and are kept apart here.", "data": [{"smiles": "C=CC[C@@H]1/C=C(\\C)C[C@H](C)C[C@H](OC)[C@H]2O[C@@](O)(C(=O)C(=O)N3CCCC[C@H]3C(=O)O[C@H](/C(C)=C/[C@@H]3CC[C@@H](O)[C@H](OC)C3)[C@H](C)[C@@H](O)CC1=O)[C@H](C)C[C@@H]2OC", "note": "[Tacrolimus, tacrolimus]", "values": [{"measurement": "concentration at 0 h", "setting": "[1]", "value": "7.2 ± 1.89", "unit": "ng/mL"}]}, {"smiles": "COc1c(C)c2c(c(O)c1C/C=C(\\C)CCC(=O)O)C(=O)OC2", "note": "[Mycophenolic acid, mycophenolic acid]", "values": [{"measurement": "Mycophenolic acid CL/F", "setting": "[2]; All (N=147), steady state, oral, mean ± SD", "value": "15.99 ± 9.41", "unit": "L/h"}, {"measurement": "Enterohepatic Recirculation, patients", "setting": "[2]; Cyclosporine (n=80), 36 patients", "value": "36 (45.0%)"}, {"measurement": "Mycophenolic acid CL/F", "setting": "[2]; Cyclosporine Group (n=80), mycophenolate mofetil, mean ± SD", "value": "20.50 ± 9.99", "unit": "L/h"}, {"measurement": "Mycophenolic acid AUC0-12hr", "setting": "[2]; Cyclosporine Group (n=80), mean ± SD", "value": "40.82 ± 17.60", "unit": "mg●hr/L"}, {"measurement": "Enterohepatic Recirculation, patients", "setting": "[2]; Tacrolimus (n=67), 52 patients", "value": "52 (77.61%)"}, {"measurement": "Mycophenolic acid CL/F", "setting": "[2]; Tacrolimus Group (n=67), enteric-coated mycophenolate sodium, mean ± SD", "value": "10.60 ± 4.71", "unit": "L/h"}, {"measurement": "AUC(0-t)", "setting": "[2]; human, plasma, oral, Mycophenolic acid AUC0-12hr, Tacrolimus Group (n=67), mean ± SD", "value": "68900 ± 30900", "unit": "ng·h/mL"}, {"measurement": "AUC", "setting": "[2]; human, plasma, oral, All (N=147), mean ± SD", "value": "19100 ± 15200", "unit": "ng·h/mL"}, {"measurement": "AUC", "setting": "[2]; human, plasma, oral, Cyclosporine Group (n=80), mean ± SD", "value": "13100 ± 7150", "unit": "ng·h/mL"}, {"measurement": "AUC", "setting": "[2]; human, plasma, oral, Tacrolimus Group (n=67), mean ± SD", "value": "26200 ± 18800", "unit": "ng·h/mL"}, {"measurement": "patients achieving the therapeutic range of AUC0-12h from 30 to 60 mg●h/L", "setting": "[2]; patients receiving cyclosporine", "value": 56.3, "unit": "%"}, {"measurement": "patients achieving the therapeutic range of AUC0-12h from 30 to 60 mg●h/L", "setting": "[2]; tacrolimus group", "value": 34.3, "unit": "%"}, {"measurement": "slower apparent clearance", "setting": "[2]; tacrolimus group compared with cyclosporine group", "value": 48, "unit": "%"}, {"measurement": "patients exhibiting enterohepatic circulation", "setting": "[2]; tacrolimus regimen", "value": "More than 75%"}, {"measurement": "concentration at 12 h", "setting": "[3]; All (N=147), variant haplotype (CGT)", "value": 1010, "unit": "ng/mL"}, {"measurement": "concentration at 12 h", "setting": "[3]; All (N=147), wildtype haplotype (CGC)", "value": 1630, "unit": "ng/mL"}, {"measurement": "concentration at 12 h", "setting": "[3]; Cyclosporine Group (n=80), variant haplotype (CGT)", "value": 783, "unit": "ng/mL"}, {"measurement": "concentration at 12 h", "setting": "[3]; Cyclosporine Group (n=80), wildtype haplotype (CGC)", "value": 965, "unit": "ng/mL"}, {"measurement": "concentration at 12 h", "setting": "[3]; Tacrolimus Group (n=67), variant haplotype (CGT)", "value": 1330, "unit": "ng/mL"}, {"measurement": "concentration at 12 h", "setting": "[3]; Tacrolimus Group (n=67), wildtype haplotype (CGC)", "value": 2250, "unit": "ng/mL"}, {"measurement": "AUC(0-t)", "setting": "[4]; [6]", "value": 53600, "unit": "ng·h/mL"}, {"measurement": "AUC(0-t)", "setting": "[4]; [7]", "value": 53400, "unit": "ng·h/mL"}, {"measurement": "AUC(0-t)", "setting": "[4]; [8]", "value": 53600, "unit": "ng·h/mL"}, {"measurement": "clearance", "setting": "[4]; [6]", "value": 266, "unit": "mL/min"}, {"measurement": "clearance", "setting": "[4]; [7]", "value": 268, "unit": "mL/min"}, {"measurement": "clearance", "setting": "[4]; [8]", "value": 266, "unit": "mL/min"}, {"measurement": "secondary mycophenolic acid peak, time of appearance", "setting": "[5]", "value": "6 to 12", "unit": "h"}]}]}
